Source: ChEMBL document CHEMBL5344415, “Synthesis and Characterization of Phenylalanine Amides Active against Mycobacterium abscessus and Other Mycobacteria” (J Med Chem, 2023)
Converted amounts (≈) assume the structure as drawn.

Assays:
[1] = tested on: Mycobacteroides abscessus; experiment: Antibacterial activity against Mycobacterium abscessus ATCC 19977 expressing tomato RFP assessed as bacterial growth inhibition incubated for 3 days in MHII medium by RFP fluorescence based broth microdilution method; assay type: functional; settings: ATCC 19977, 72 h, time 3 day
Procedure, shortened: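 Broth microdilution in MHII broth with 0.05 % Tween 80, against the RFP-expressing strain. Twofold nine-point dilution series. Inoculum 5 x 10⁵ cells/mL from a mid-log preculture. Incubated 3 days at 37 °C. Read-out by RFP fluorescence (ex 544/em 590 nm). Controls were 1 % DMSO and 100 μM amikacin. MIC₉₀ from duplicates, averaged.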

MCF7 = experiment: Cytotoxicity against human MCF7 cells assessed as reduction in cell viability incubated for 72 hrs by SRB assay; assay type: toxicity, cell-based
[2] = tested on: Mycolicibacterium smegmatis; experiment: Antibacterial activity against Mycobacterium smegmatis mc2 155 expressing tomato RFP assessed as bacterial growth inhibition incubated for 3 days in 7H9 medium by RFP fluorescence based broth microdilution method; assay type: functional; settings: mc2 155, 72 h, time 3 day
Procedure, shortened: (§1)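 Broth microdilution in 7H9 with 10 % ADS and 0.05 % Tween 80. Twofold nine-point dilution series. Inoculum 5 x 10⁵ cells/mL taken from a mid-log preculture. Incubation at 37 °C, 3 days for M. smegmatis and M. abscessus, 5 days for M. intracellulare. Read-out by RFP fluorescence (ex 544/em 590 nm). Controls were 1 % DMSO and 100 μM amikacin. MIC₉₀ from duplicates, averaged.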

[3] = tested on: Mycobacterium intracellulare; experiment: Antibacterial activity against Mycobacterium intracellulare ATCC 35761 expressing tomato RFP assessed as bacterial growth inhibition incubated for 5 days in 7H9 medium by RFP fluorescence based broth microdilution method; assay type: functional; settings: ATCC 35761, 120 h, time 5 day; procedure, shortened: as §1
[4] = tested on: Mycobacteroides abscessus; experiment: Antibacterial activity against Mycobacterium abscessus Bamboo harboring inactive clarithromycin-sensitive erm41 C28 sequevar assessed as bacterial growth inhibition incubated for 3 days in 7H9 medium by optical density based method; assay type: functional; settings: 72 h, time 3 day
HeLa = experiment: Cytotoxicity against human HeLa cells assessed as reduction in cell viability incubated for 72 hrs by SRB assay; assay type: toxicity, cell-based
[5] = Cytotoxicity against mouse NIH3T3 cells assessed as reduction in cell viability incubated for 72 hrs by SRB assay; assay type: toxicity, cell-based; settings: mouse, NIH3T3 cells
[6] = tested on: Mycobacterium tuberculosis; experiment: Antibacterial activity against Mycobacterium tuberculosis H37Rv ATCC 27294 assessed as bacterial growth inhibition incubated for 7 days in 7H9 medium by optical density based microplate reader analysis; assay type: functional; settings: H37Rv ATCC 27294, 168 h, time 7 day
Procedure, shortened: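 Compounds serially diluted in flat-bottom 96-well plates. Mid-log culture mixed in to a final OD₆₀₀ of 0.05. Sealed plates incubated in humidified boxes at 37 °C for 7 days with shaking at 80 rpm. Turbidity read at 600 nm. MIC₉₀ taken from dose–response curves. Two biological replicates, averaged.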

A2780 = experiment: Cytotoxicity against human A2780 cells assessed as reduction in cell viability incubated for 72 hrs by SRB assay; assay type: toxicity, cell-based
HT-29 = experiment: Cytotoxicity against human HT-29 cells assessed as reduction in cell viability incubated for 72 hrs by SRB assay; assay type: toxicity, cell-based
A-375 = experiment: Cytotoxicity against human A-375 cells assessed as reduction in cell viability incubated for 72 hrs by SRB assay; assay type: toxicity, cell-based
[7] = Kinetic solubility of compound in PBS at 0.78 to 500 uM measured immediately by nephelometric method; assay type: physicochemical; settings: buffer, dose 0.78-500 µM
Procedure, shortened: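 DMSO stocks prediluted in DMSO, then diluted 1:50 into PBS (2 % DMSO final) and read immediately by nephelometry at 0.78–500 μM; blank-corrected data fitted by segmental regression; quadruplicates from one stock.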

[8] = tested on: Mycobacteroides abscessus; experiment: Antibacterial activity against Mycobacterium abscessus ATCC 19977 expressing tomato RFP infected in human THP-1 cells assessed as bacterial growth inhibition incubated for 4 days in RPMI medium by RFP fluorescence based assay; assay type: functional; settings: ATCC 19977, 96 h, time 4 day
Procedure, shortened: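 RFP M. abscessus washed, moved into RPMI, filtered through 5 µm and opsonised with 10 % human serum for 30 min. THP-1 cells infected at MOI 5:1 with PMA 40 ng/mL for 4 h at 37 °C, then washed. Infected cells (1x10⁵/well) given a ten-point twofold series. Incubated 4 days at 37 °C, 5 % CO₂. Cells PFA-fixed and DAPI-stained. RFP quantified by imaging. Controls were DMSO and 1.5 µM bedaquiline. Duplicate.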

[9] = tested on: Mycobacteroides abscessus; experiment: Antibacterial activity against Mycobacterium abscessus ATCC 19977 expressing tomato RFP assessed as bacterial growth inhibition incubated for 3 days in 7H9 medium by RFP fluorescence based broth microdilution method; assay type: functional; settings: ATCC 19977, 72 h, time 3 day; procedure, shortened: as §1

Structure (SMILES) | MIC90 [1] [µM] | EC50 (MCF7) [µM] | MIC90 [2] [µM] | MIC90 [3] [µM] | MIC50 [4] [µM] | MIC90 [4] [µM] | EC50 (HeLa) [µM] | EC50 at 72 h [5] [µM] | MIC90 [6] [µM] | EC50 (A2780) [µM] | EC50 (HT-29) [µM] | EC50 (A-375) [µM] | Kinetic_solubility [7] [µM] | MIC50 [8] [µM] | MIC90 [8] [µM] | MIC90 [9] [µM]
O=C(N[C@H](Cc1ccsc1)C(=O)Nc1ccccc1N1CCOCC1)c1cccs1 | 12.5 (≈ 5.52 µg/mL) | > 30 | 1.56 (≈ 0.689 µg/mL) | 1.56 (≈ 0.689 µg/mL) | 2.3 (≈ 1.02 µg/mL) | 7 (≈ 3.09 µg/mL) | > 30 | > 30 | 3.13 (≈ 1.38 µg/mL) | > 30 | > 30 | > 30 | 30 | 12.5 (≈ 5.52 µg/mL) | 50 (≈ 22.1 µg/mL) | 12.5 (≈ 5.52 µg/mL)
O=C(N[C@H](Cc1ccc(O)cc1)C(=O)Nc1cc(F)ccc1N1CCS(=O)(=O)CC1)c1cccs1 | 3.13 (≈ 1.62 µg/mL) | > 30 | 6.25 (≈ 3.24 µg/mL) | 0.05 (≈ 0.0259 µg/mL) | 0.4 (≈ 0.207 µg/mL) | 9 (≈ 4.66 µg/mL) | > 30 | > 30 | 0.78 (≈ 0.404 µg/mL) | 29.7 | 29.8 | > 30 | 170 | 6.25 (≈ 3.24 µg/mL) | 25 (≈ 12.9 µg/mL) | 6.25 (≈ 3.24 µg/mL)
O=C(N[C@H](Cc1cccs1)C(=O)Nc1ccccc1N1CCOCC1)c1ccccc1F | 12.5 (≈ 5.67 µg/mL) | > 30 | 1.56 (≈ 0.708 µg/mL) | 0.78 (≈ 0.354 µg/mL) | 2 (≈ 0.907 µg/mL) | 7 (≈ 3.17 µg/mL) | > 30 | > 30 | 3.13 (≈ 1.42 µg/mL) | > 30 | > 30 | > 30 | 39 | 6.25 (≈ 2.83 µg/mL) | 25 (≈ 11.3 µg/mL) | 6.25 (≈ 2.83 µg/mL)
O=C(N[C@H](Cc1ccc(O)cc1)C(=O)Nc1cc(F)ccc1N1CCSCC1)c1ccccc1F | 50 (≈ 24.9 µg/mL) | > 30 | 6.25 (≈ 3.11 µg/mL) | 0.2 (≈ 0.0995 µg/mL) | 1.7 (≈ 0.846 µg/mL) | 15 (≈ 7.46 µg/mL) | > 30 | > 30 | 1.56 (≈ 0.776 µg/mL) | > 30 | > 30 | > 30 | 58 | 6.25 (≈ 3.11 µg/mL) | 25 (≈ 12.4 µg/mL) | –
O=C(N[C@H](Cc1ccsc1)C(=O)Nc1ccccc1N1CC[S+]([O-])CC1)c1cccs1 | 12.5 (≈ 5.92 µg/mL) | > 30 | 3.13 (≈ 1.48 µg/mL) | 0.2 (≈ 0.0947 µg/mL) | 3.4 (≈ 1.61 µg/mL) | 15 (≈ 7.1 µg/mL) | > 30 | > 30 | 6.25 (≈ 2.96 µg/mL) | > 30 | > 30 | > 30 | 74 | 12.5 (≈ 5.92 µg/mL) | 100 (≈ 47.4 µg/mL) | 6.25 (≈ 2.96 µg/mL)
O=C(N[C@H](Cc1cccs1)C(=O)Nc1ccccc1N1CC[S+]([O-])CC1)c1ccccc1F | 12.5 (≈ 6.07 µg/mL) | 28.9 | 1.56 (≈ 0.758 µg/mL) | 0.2 (≈ 0.0971 µg/mL) | 1.8 (≈ 0.874 µg/mL) | 6.5 (≈ 3.16 µg/mL) | > 30 | > 30 | 1.56 (≈ 0.758 µg/mL) | 29 | > 30 | 29.3 | 96 | 6.25 (≈ 3.04 µg/mL) | 50 (≈ 24.3 µg/mL) | 6.25 (≈ 3.04 µg/mL)
O=C(N[C@H](Cc1ccsc1)C(=O)Nc1ccccc1N1CC[S+]([O-])CC1)c1ccccc1F | 12.5 (≈ 6.07 µg/mL) | > 30 | 1.56 (≈ 0.758 µg/mL) | 0.2 (≈ 0.0971 µg/mL) | 1.5 (≈ 0.728 µg/mL) | 4.4 (≈ 2.14 µg/mL) | > 30 | > 30 | 3.13 (≈ 1.52 µg/mL) | > 30 | > 30 | > 30 | 96 | 6.25 (≈ 3.04 µg/mL) | 50 (≈ 24.3 µg/mL) | 6.25 (≈ 3.04 µg/mL)
O=C(N[C@H](Cc1ccc(O)cc1)C(=O)Nc1cc(F)ccc1N1CCSCC1)c1cccs1 | – | > 30 | 12.5 (≈ 6.07 µg/mL) | 0.1 (≈ 0.0486 µg/mL) | 1.6 (≈ 0.777 µg/mL) | 15 (≈ 7.28 µg/mL) | > 30 | > 30 | 0.78 (≈ 0.379 µg/mL) | > 30 | > 30 | > 30 | 78 | 12.5 (≈ 6.07 µg/mL) | 50 (≈ 24.3 µg/mL) | 12.5 (≈ 6.07 µg/mL)
O=C(N[C@H](Cc1cccs1)C(=O)Nc1ccccc1N1CC[S+]([O-])CC1)c1cccs1 | 12.5 (≈ 5.92 µg/mL) | > 30 | 3.13 (≈ 1.48 µg/mL) | 0.2 (≈ 0.0947 µg/mL) | 1.3 (≈ 0.616 µg/mL) | 5.8 (≈ 2.75 µg/mL) | > 30 | > 30 | 3.13 (≈ 1.48 µg/mL) | > 30 | > 30 | > 30 | 60 | 12.5 (≈ 5.92 µg/mL) | 100 (≈ 47.4 µg/mL) | 12.5 (≈ 5.92 µg/mL)
O=C(N[C@H](Cc1ccccc1)C(=O)Nc1ccccc1C1CCSCC1)c1cccs1 | 100 (≈ 45.1 µg/mL) | > 30 | 6.25 (≈ 2.82 µg/mL) | 6.25 (≈ 2.82 µg/mL) | 21 (≈ 9.46 µg/mL) | 44 (≈ 19.8 µg/mL) | > 30 | > 30 | > 25 | > 30 | > 30 | > 30 | 39 | > 100 | > 100 | 50 (≈ 22.5 µg/mL)
O=C(N[C@H](Cc1ccccc1)C(=O)Nc1cc(F)ccc1N1CC[S+]([O-])CC1)c1ccccc1F | 3.13 (≈ 1.56 µg/mL) | > 30 | 1.56 (≈ 0.776 µg/mL) | 0.2 (≈ 0.0995 µg/mL) | 0.52 (≈ 0.259 µg/mL) | 2 (≈ 0.995 µg/mL) | > 30 | > 30 | 0.78 (≈ 0.388 µg/mL) | > 30 | > 30 | > 30 | 184 | 0.39 (≈ 0.194 µg/mL) | 12.5 (≈ 6.22 µg/mL) | 3.31 (≈ 1.65 µg/mL)
O=C(N[C@H](Cc1ccccc1)C(=O)Nc1cc(F)ccc1N1CC[S+]([O-])CC1)c1cccs1 | 3.13 (≈ 1.52 µg/mL) | > 30 | 1.56 (≈ 0.758 µg/mL) | 0.05 (≈ 0.0243 µg/mL) | 0.28 (≈ 0.136 µg/mL) | 1.9 (≈ 0.923 µg/mL) | > 30 | > 30 | 0.4 (≈ 0.194 µg/mL) | > 30 | > 30 | > 30 | 131 | 0.78 (≈ 0.379 µg/mL) | 25 (≈ 12.1 µg/mL) | 1.56 (≈ 0.758 µg/mL)
O=C(N[C@H](Cc1ccsc1)C(=O)Nc1ccccc1N1CCOCC1)c1ccccc1F | 12.5 (≈ 5.67 µg/mL) | > 30 | 1.56 (≈ 0.708 µg/mL) | 0.78 (≈ 0.354 µg/mL) | 1.9 (≈ 0.862 µg/mL) | 7 (≈ 3.17 µg/mL) | > 30 | > 30 | 3.13 (≈ 1.42 µg/mL) | > 30 | > 30 | > 30 | 31 | 6.25 (≈ 2.83 µg/mL) | 25 (≈ 11.3 µg/mL) | 12.5 (≈ 5.67 µg/mL)
O=C(N[C@H](Cc1ccccc1)C(=O)Nc1cc(F)ccc1N1CCSCC1)c1cccs1 | 50 (≈ 23.5 µg/mL) | > 30 | 3.13 (≈ 1.47 µg/mL) | 0.78 (≈ 0.366 µg/mL) | 1.4 (≈ 0.657 µg/mL) | 14 (≈ 6.57 µg/mL) | > 30 | > 30 | 1.56 (≈ 0.733 µg/mL) | > 30 | > 30 | > 30 | 37 | 3.13 (≈ 1.47 µg/mL) | > 100 | 25 (≈ 11.7 µg/mL)
